What was measured:
[1] = Inhibition of HIV recombinant integrase strand transfer assay; parameters: species or system Human immunodeficiency virus
How it was run: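 Recombinant integrase (2 µM) preassembled with biotinylated donor DNA on streptavidin SPA beads (MOPS pH 7.2, MgCl₂, DTT, 5 min, 37 °C), then washed. Compound in DMSO (6.7% final) preincubated 60 min at 37 °C. [³H] target DNA added at 7 nM final, strand transfer run 25-45 min at 37 °C, EDTA quench, SPA readout. Mean ± standard error.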

[2] = Cytotoxicity against human MT4 cells after 5 days by MTS assay; format: cell-based; settings: read-out: CCIC50
How it was run: (§1)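 MT-4 cells in RPMI with 15% FBS, 10% T-cell growth factor and 10 µg/mL gentamicin, cultured 5 days at 37 °C, 5% CO₂. Compound-induced cytotoxicity (CCIC50) measured by MTS staining at OD 492 nm, in parallel with the HIV-1 IIIB antiviral MTS readout in the same cell line.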

[3] = test system: Human immunodeficiency virus 1; test: Antiviral activity against HIV1 3B infected in human MT4 cells assessed as inhibition of virus-induced cytopathic effect after 5 days by MTS method; format: functional, organism-based; settings: Human immunodeficiency virus 1, 3B, MT4, 120 h
How it was run: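 HIV-1 IIIB infection of MT-4 cells (HTLV-1 transformed) for 1 h at 37 °C, 5% CO2. Cells then added to compounds prediluted in RPMI with FBS and gentamicin; final assay medium had 15% FBS and 10% T-cell growth factor. Incubated 5 days at 37 °C. Virus-induced cytopathic effect read by MTS staining, OD 492 nm. Cytotoxicity measured in parallel.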

[4] = test system: Human immunodeficiency virus; test: Antiviral activity against pseudotype HIV after 2 days in presence 40 mg/mL human serum albumin; format: functional, organism-based; settings: Human immunodeficiency virus 1, 48 h
How it was run: (§2)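 Pseudotyped HIV luciferase assay in 293T cells (2 × 10^4 per well), 2 days at 37 °C in DMEM + 10% FCS, luminescence read-out. Run with and without added serum protein, 40 mg/mL HSA. Line 5 is the ratio of the IC50 with HSA to the IC50 without.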

[5] = test system: Human immunodeficiency virus; test: Antiviral activity against pseudotype HIV after 2 days in absence of human serum albumin; format: functional, organism-based; settings: Human immunodeficiency virus 1, 48 h
How it was run: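 VSV-G-pseudotyped HIV vector carrying luciferase, harvested from transfected 293T cells. Target 293T cells (2 × 10^4 per well) mixed with vector at about 100K CPM and plated onto compounds in DMEM + 10% FCS. Incubated 2 days at 37 °C, 5% CO2. Luciferase read by Steady Glo luminescence. Values are means ± standard error (N > 1).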

MT4 [6] = test: Cytotoxicity against human MT4 cells up to 8 to 10 uM after 5 days by MTS assay; format: cell-based; settings: mt4, 120 h; how it was run: as §1
[7] = Therapeutic index, ratio of CCIC50 for human MT4 cells to IC50 for HIV1 3B; format: cell-based; how it was run: as §1
MT4 [8] = test: Cytotoxicity against human MT4 cells up to =>7 uM after 5 days by MTS assay; format: cell-based; settings: mt4, 120 h; how it was run: as §1
[9] = test system: Human immunodeficiency virus 1; test: Antiviral activity against HIV1 3B infected in human MT4 cells assessed as inhibition of virus-induced cytopathic effect albumin after 5 days by MTS method in presence of 40 mg/mL human serum albumin; format: functional, organism-based; settings: Human immunodeficiency virus 1, 3B, MT4, 120 h
How it was run: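 HIV-1 IIIB infection of MT-4 cells for 1 h at 37 °C, then cells added to prediluted compounds in RPMI with 15% FBS, 10% T-cell growth factor, 10 µg/mL gentamicin, plus 40 mg/mL HSA. 5 days at 37 °C, 5% CO₂. Cytopathic effect read by MTS staining at OD 492 nm. Mean ± standard error where N > 1.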

[10] = test system: Human immunodeficiency virus 1; test: Ratio of IC50 for HIV1 3B in presence of human serum albumin to IC50 for HIV1 3B in absence of human serum albumin; format: functional
How it was run: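 MT-4/HIV-1 IIIB MTS cytopathic-effect assay, 5 days at 37 °C, run in standard medium and again with 40 mg/mL HSA added. The ratio compares the IC50 with HSA to the IC50 without.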

Rattus norvegicus = test: Hepatic blood flow in CD rat at 1 mg/kg, iv; format: ADME, organism-based, Liver; parameters: dose 1 mg/kg, route intravenous; settings: in vivo
[11] = Volume of distribution at steady state in CD rat at 1 mg/kg, iv; format: ADME, organism-based; parameters: dose 1 mg/kg, route intravenous; settings: in vivo, read-out: Vdss
How it was run: (§3)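 Male CD rats, n = 2, given 1 mg/kg iv (1 mL/kg, fasted) in 10% DMSO/15% Solutol/75% 0.05 M […]. Blood drawn via implanted venous cannula at timed intervals over 24 h, EDTA plasma analysed by LC/MS/MS.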

[12] = Oral bioavailability in non fasted CD rat at 5 mg/kg; format: ADME, organism-based; settings: in vivo
How it was run: (§4)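 Male CD rats, n = 2 per arm, dosed 5 mg/kg po (5 mL/kg) in 10% DMSO/15% Solutol/75% 0.05 M […]. Fasted arm had food removed the evening before and returned 4 h post-dose; other arm nonfasted. Cannula blood sampled over 24 h, EDTA plasma by LC/MS/MS. Bioavailability referenced to the 1 mg/kg iv arm.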

[13] = Clearance in CD rat at 1 mg/kg, iv; format: ADME, organism-based; parameters: dose 1 mg/kg, route intravenous; settings: in vivo; how it was run: as §3
[14] = Oral bioavailability in fasted CD rat at 5 mg/kg; format: ADME, organism-based; settings: in vivo; how it was run: as §4
[15] = test system: Human immunodeficiency virus; test: Ratio of IC50 for pseudotype HIV in presence of human serum albumin to IC50 for pseudotype HIV in absence of human serum albumin; format: functional; how it was run: as §2

SMILES | IC50 [1] [nM] | CC50 at 120 h [2] [nM] | IC50 [3] [nM] | IC50 [4] [nM] | IC50 [5] [nM] | Activity (MT4 [8]) | also measured
COCCNC(=O)c1c(O)c2ncc(Cc3ccccc3)cc2[nH]c1=O | 7 | > 10000 | 91 | 59 | 14 |  | Activity (MT4 [6]): Non-toxic
CCOC(=O)c1c(O)c2ncc(Cc3ccc(F)cc3)cc2n(CC2CC2)c1=O | 15 |  |  |  | 358 |  | 
CC(C)CNC(=O)c1c(O)c2ncc(Cc3ccc(F)cc3)cc2[nH]c1=O | 6 | 7000 | 68 | 2500 | 4 | Non-toxic | selectivity ratio [7]: > 100
CCNC(=O)c1c(O)c2ncc(Cc3ccc(F)cc3)cc2n(C)c1=O | 4 | > 50000 | 3.5 | 661 | 1.6 | Non-toxic | IC50 [9]: 4000 nM
COCCNC(=O)c1c(O)c2ncc(Cc3ccc(F)cc3)cc2n(C)c1=O | 4 | > 20000 | 5 | 50 | 2 |  | Ratio IC50 [10]: <10; QH (Rattus norvegicus): 20%; IC50 [9]: 48 nM; Vd [11]: 0.6 L/kg; bioavailability [12]: 20%; clearance [13]: 11.8 mL/min/kg; bioavailability [14]: 25%
CCOC(=O)c1c(O)c2ncc(Cc3ccccc3)cc2[nH]c1=O | 3 | 103000 | > 39500 |  | 3700 |  | 
CCOC(=O)c1c(O)c2ncc(Cc3ccc(F)cc3)cc2[nH]c1=O | 13 |  | 1200 |  | 1200 |  | 
NC(=O)c1c(O)c2ncc(Cc3ccc(F)cc3)cc2[nH]c1=O | 45 |  |  | 656 | 66 |  | Ratio IC50 [15]: 10
COCCNC(=O)c1c(O)c2ncc(Cc3ccc(F)cc3)cc2[nH]c1=O | 5 | > 8000 | 36 | 36 | 4.2 |  | Activity (MT4 [6]): Non-toxic
COC(=O)c1c(O)c2ncccc2[nH]c1=O | > 500000 | > 125000 | > 125000 |  | > 14000 |  | 
CNC(=O)c1c(O)c2ncc(Cc3ccc(F)cc3)cc2[nH]c1=O | 6 | > 8000 | 30 | 119 | 3.4 | Non-toxic | selectivity ratio [7]: > 100
CCOC(=O)c1c(O)c2ncc(Cc3ccc(F)cc3)cc2n(C)c1=O | 6 | 6000 | 1300 | 12000 | 77 |  | 
CNC(=O)c1c(O)c2ncc(Cc3ccc(F)cc3)cc2n(C)c1=O | 4.1 | 20000 | 11 | 57 | 1.4 | Non-toxic | 
COC(=O)c1c(O)c2ncc(Cc3ccccc3)cc2[nH]c1=O | 8 | > 125000 | > 125000 |  | 14000 |  | 
CCOC(=O)c1c(O)c2ncc(Cc3ccc(F)cc3)cc2n(CC(C)C)c1=O | 22 |  |  |  | 155 |  | 
O=C(NC1CC1)c1c(O)c2ncc(Cc3ccc(F)cc3)cc2[nH]c1=O | 10 | > 8000 | 78 | > 14000 | 8 | Non-toxic | selectivity ratio [7]: > 100

From ChEMBL document CHEMBL1138484, “Synthesis and antiviral activity of 7-benzyl-4-hydroxy-1,5-naphthyridin-2(1H)-one HIV integrase inhibitors” (J Med Chem, 2009)
